According to ChEMBL document CHEMBL1122216, “2-(Aminomethyl)phenols, a new class of saluretic agents. 6. Effects of N,O-spiroannulation and subsequent quaternization” (1983):

Experiments:
Rattus norvegicus [1] = assay: Antihypertensive activity after oral administration of 5 mg/kg dose in spontaneously hypertensive(SH) rats; assay type: functional
Method in brief: (§1)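 Spontaneously hypertensive rats were scored by the maximum fall in blood pressure: 0, <20 mm; 1, <30 mm; 2, <40 mm; 3, >40 mm Hg.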

Rattus norvegicus [2] = assay: Saluretic property after administration in rats; assay type: functional
Method in brief: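 Rats were housed three per cage, with three cages per dose. Sodium excreted over the first 5 h was scored from the geometric mean: 0, <2 mequiv; ±, >2; 1, <8; 2, <15; 3, <25; 4, <35; 5, <45; 6, <55 mequiv.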

Rattus norvegicus [3] = assay: Antihypertensive activity after oral administration of 20 mg/kg dose in spontaneously hypertensive(SH) rats; assay type: functional; method in brief: as §1
Rattus norvegicus [4] = assay: Antihypertensive activity after intraperitoneal administration of 20 mg/kg dose in spontaneously hypertensive(SH) rats; score is for average value of two animals; assay type: functional; method in brief: as §1
Canis familiaris [5] = assay: Saluretic property in a anesthetized dog after 5 mg/kg oral administration; assay type: functional, Canis lupus familiaris
Rattus norvegicus [6] = assay: Antihypertensive activity after oral administration of 0.31 mg/kg dose in spontaneously hypertensive(SH) rats; assay type: functional; method in brief: as §1
Rattus norvegicus [7] = assay: Antihypertensive activity after administration of 5 mg/kg dose in spontaneously hypertensive(SH) rats; score is for average value of four animals; assay type: functional; method in brief: as §1
Rattus norvegicus [8] = assay: Antihypertensive activity after administration of 20 mg/kg dose in spontaneously hypertensive(SH) rats; score is for average value of two animals; assay type: functional; method in brief: as §1
Canis familiaris [9] = assay: Saluretic property in an anesthetized dog after 5 mg/kg administration; assay type: functional, Canis lupus familiaris
Rattus norvegicus [10] = assay: Antihypertensive activity after po administration of 5 mg/kg dose in spontaneously hypertensive(SH) rats; Score is for average value of two animals; assay type: functional; method in brief: as §1
Rattus norvegicus [11] = assay: Antihypertensive activity after po administration of 20 mg/kg dose in spontaneously hypertensive(SH) rats; Score is for average value of two animals; assay type: functional; method in brief: as §1
Rattus norvegicus [12] = assay: Antihypertensive activity after po administration of 40 mg/kg dose in spontaneously hypertensive(SH) rats; score is for average value of four animals; assay type: functional; method in brief: as §1
Rattus norvegicus [13] = assay: Antihypertensive activity after administration of 20 mg/kg dose in spontaneously hypertensive(SH) rats; score is for average value of four animals; assay type: functional; method in brief: as §1
Rattus norvegicus [14] = assay: Antihypertensive activity after po administration of 5 mg/kg dose in spontaneously hypertensive(SH) rats; score is for average value of two animals; assay type: functional; method in brief: as §1
Rattus norvegicus [15] = assay: Antihypertensive activity after po administration of 20 mg/kg dose in spontaneously hypertensive(SH) rats; score is for average value of six animals; assay type: functional; method in brief: as §1
Rattus norvegicus [16] = assay: Antihypertensive activity after intraperitoneal administration of 20 mg/kg dose in spontaneously hypertensive(SH) rats; assay type: functional; method in brief: as §1
Canis familiaris [17] = assay: Saluretic property in an anesthetized dog after 5 mg/kg po administration; score is for average of two animals; assay type: functional, Canis lupus familiaris
Rattus norvegicus [18] = assay: Antihypertensive activity after po administration of 5 mg/kg dose in spontaneously hypertensive(SH) rats; Score is for average value of six animals; assay type: functional; method in brief: as §1
Rattus norvegicus [19] = assay: Antihypertensive activity after po administration of 0.08 mg/kg dose in spontaneously hypertensive(SH) rats; Score is for average value of six animals; assay type: functional; method in brief: as §1
Rattus norvegicus [20] = assay: Antihypertensive activity after po administration of 0.31 mg/kg dose in spontaneously hypertensive(SH) rats; Score is for average value of six animals; assay type: functional; method in brief: as §1
Rattus norvegicus [21] = assay: Antihypertensive activity after po administration of 1.25 mg/kg dose in spontaneously hypertensive(SH) rats; Score is for average value of six animals; assay type: functional; method in brief: as §1
Rattus norvegicus [22] = assay: Antihypertensive activity after po administration of 40 mg/kg dose in spontaneously hypertensive(SH) rats; score is for average value of two animals; assay type: functional; method in brief: as §1
Canis familiaris [23] = assay: Saluretic property in an average of two anesthetized dog after 5 mg/kg po administration; assay type: functional, Canis lupus familiaris
Rattus norvegicus [24] = assay: Antihypertensive activity after po administration of 0.08 mg/kg dose in spontaneously hypertensive(SH) rats; score is for average value of four animals; assay type: functional; method in brief: as §1
Rattus norvegicus [25] = assay: Antihypertensive activity after po administration of 0.31 mg/kg dose in spontaneously hypertensive(SH) rats; score is for average value of four animals; assay type: functional; method in brief: as §1

In the case of `CC(C)(C)c1cc(I)c2c(c1)CNC1(CCC3(CC1)NCc1cc(C(C)(C)C)cc(I)c1O3)O2` (stereo unspecified), the Antihypertensive score (Rattus norvegicus [1]) is reported as 0, the Saluretic score (Rattus norvegicus [2]) is reported as 2 and the Antihypertensive score (Rattus norvegicus [3]) is reported as 2.
`CC(C)(C)c1cc(I)c2c(c1)C[N+](C)(C)C(C)(C)O2.[I-]` gave an Antihypertensive score (Rattus norvegicus [4]) of 0.
Molecule `CC(=O)Oc1cc(C(C)(C)C)cc2c1OC1(CCCCC1)[N+](C)(C)C2.[I-]` has a Saluretic score (Canis familiaris [5]) of 0, an Antihypertensive score (Rattus norvegicus [6]) of 1 and an Antihypertensive score (Rattus norvegicus [1]) of 2. It also gave a Saluretic score (Rattus norvegicus [2]) of 0.
Work on `CC(C)(C)c1cc(I)c2c(c1)CNC1(CCC(C(=O)O)CC1)O2` (stereo unspecified) yielded an Antihypertensive score (Rattus norvegicus [7]) of 2, an Antihypertensive score (Rattus norvegicus [8]) of 2 and a Saluretic score (Rattus norvegicus [2]) of 4. For the same molecule, the Saluretic score (Canis familiaris [9]) was 5.
`CC(=O)N1CCC2(CC1)Oc1c(I)cc(C(C)(C)C)cc1C[N+]2(C)C.[I-]` showed an Antihypertensive score (Rattus norvegicus [10]) of 0, an Antihypertensive score (Rattus norvegicus [11]) of 2 and a Saluretic score (Rattus norvegicus [2]) of 0. The Saluretic score (Canis familiaris [9]) was 0.
`CC(=O)N1CCC2(CC1)NCc1cc(C(C)(C)C)cc(I)c1O2` was tested, and the Antihypertensive score (Rattus norvegicus [4]) was 0 and the Saluretic score (Canis familiaris [9]) was 4.
With `CC(C)(C)c1cc(I)c2c(c1)C[N+](C)(C)C1(CCCC1)O2.[I-]` the Antihypertensive score (Rattus norvegicus [4]) was 3 and the Antihypertensive score (Rattus norvegicus [8]) was 0.
With `CC(C)(C)c1cc(I)c2c(c1)CNC1(CCCCC1)O2` the Antihypertensive score (Rattus norvegicus [12]) was 1, the Antihypertensive score (Rattus norvegicus [13]) was 0 and the Saluretic score (Rattus norvegicus [2]) was 5. The Saluretic score (Canis familiaris [9]) was 5.
`CC(C)(C)c1cc(I)c2c(c1)C[N+](C)(C)CO2.[I-]` was tested, and the Antihypertensive score (Rattus norvegicus [14]) was 0, the Antihypertensive score (Rattus norvegicus [4]) was 2 and the Saluretic score (Rattus norvegicus [2]) was 0.
`CC(C)(C)c1cc(I)c2c(c1)CNC1(O2)C2CC3C(C2)C31` (stereo unspecified) was tested, and the Antihypertensive score (Rattus norvegicus [7]) was 1, the Antihypertensive score (Rattus norvegicus [15]) was 2 and the Saluretic score (Rattus norvegicus [2]) was 5. It also gave a Saluretic score (Canis familiaris [9]) of 5.
Work on `CC(C)(C)c1cc(I)c2c(c1)C[N+](C)(C)C1(CCC(C(C)(C)C)CC1)O2.[I-]` (stereo unspecified) yielded a Saluretic score (Canis familiaris [5]) of 0, an Antihypertensive score (Rattus norvegicus [16]) of 2 and a Saluretic score (Rattus norvegicus [2]) of 0. The Antihypertensive score (Rattus norvegicus [3]) was 0.
For `CC(C)(C)c1cc(I)c2c(c1)CNC1(CCSCC1)O2`, the Saluretic score (Canis familiaris [17]) was 2, the Antihypertensive score (Rattus norvegicus [14]) was 0 and the Antihypertensive score (Rattus norvegicus [8]) was 2. It also gave a Saluretic score (Rattus norvegicus [2]) of 4.
For `CC(C)(C)c1cc(I)c2c(c1)CN(CN1COc3c(I)cc(C(C)(C)C)cc3C1)CO2`, the Antihypertensive score (Rattus norvegicus [16]) was 0.
Work on `CN1CCC2(CC1)NCc1cc(C(C)(C)C)cc(Cl)c1O2` yielded an Antihypertensive score (Rattus norvegicus [13]) of 0, a Saluretic score (Rattus norvegicus [2]) of 3 and a Saluretic score (Canis familiaris [9]) of 5.
Molecule `CC(C)(C)c1cc(I)c2c(c1)C[N+](C)(C)C1(CCNCC1)O2.[Cl-]` has an Antihypertensive score (Rattus norvegicus [4]) of 0, an Antihypertensive score (Rattus norvegicus [8]) of 0 and a Saluretic score (Rattus norvegicus [2]) of 0. For the same molecule, the Saluretic score (Canis familiaris [9]) was 0.
Molecule `CC(C)(C)c1cc(I)c(O)c(CN)c1.Cl` has an Antihypertensive score (Rattus norvegicus [18]) of 3, an Antihypertensive score (Rattus norvegicus [19]) of 0 and an Antihypertensive score (Rattus norvegicus [20]) of 1. It also gave an Antihypertensive score (Rattus norvegicus [21]) of 2, a Saluretic score (Rattus norvegicus [2]) of 6 and a Saluretic score (Canis familiaris [9]) of 6.
In the case of `CC(C)(C)c1cc(Cl)c(O)c(CN)c1.Cl`, the Antihypertensive score (Rattus norvegicus [22]) is reported as 2, the Antihypertensive score (Rattus norvegicus [8]) is reported as 0 and the Saluretic score (Rattus norvegicus [2]) is reported as 6. For the same molecule, the Saluretic score (Canis familiaris [9]) was 4.
Molecule `CN1CCC2(CC1)NCc1cc(C(C)(C)C)cc(I)c1O2` has an Antihypertensive score (Rattus norvegicus [4]) of 2, an Antihypertensive score (Rattus norvegicus [13]) of 1 and a Saluretic score (Rattus norvegicus [2]) of 4. It also gave a Saluretic score (Canis familiaris [9]) of 5.
In the case of `CC(C)(C)c1cc(I)c2c(c1)CNC1(CCCCCCCCCCC1)O2`, the Saluretic score (Canis familiaris [23]) is reported as 2, the Antihypertensive score (Rattus norvegicus [7]) is reported as 0 and the Antihypertensive score (Rattus norvegicus [13]) is reported as 1. For the same molecule, the Saluretic score (Rattus norvegicus [2]) was 4.
Work on `CC(C)(C)c1cc(I)c2c(c1)CNC1(O2)C2CC3CC(C2)CC1C3` (stereo unspecified) yielded an Antihypertensive score (Rattus norvegicus [7]) of 0, an Antihypertensive score (Rattus norvegicus [8]) of 2 and a Saluretic score (Rattus norvegicus [2]) of 3. The Saluretic score (Canis familiaris [9]) was 0.
For `CC(C)(C)c1cc(Cl)c2c(c1)CNC1(CCCCC1)O2`, the Antihypertensive score (Rattus norvegicus [4]) was 0, the Saluretic score (Rattus norvegicus [2]) was 3 and the Saluretic score (Canis familiaris [9]) was 5.
`CC(C)(C)c1cc(I)c2c(c1)CNC1(CCN(CCc3ccccc3)CC1)O2` was tested, and the Antihypertensive score (Rattus norvegicus [7]) was 0, the Antihypertensive score (Rattus norvegicus [15]) was 1 and the Saluretic score (Rattus norvegicus [2]) was 4. The Saluretic score (Canis familiaris [9]) was 5.
For `CC(C)(C)c1cc(Cl)c2c(c1)C[N+](C)(C)C1(CCCCC1)O2.[I-]`, the Antihypertensive score (Rattus norvegicus [4]) was 0.5, the Antihypertensive score (Rattus norvegicus [8]) was 0 and the Saluretic score (Rattus norvegicus [2]) was 0.
With `CC(C)(C)c1cc(I)c2c(c1)CNC1(CCC(C(C)(C)C)CC1)O2` (stereo unspecified) the Saluretic score (Canis familiaris [5]) was 5, the Antihypertensive score (Rattus norvegicus [16]) was 0 and the Saluretic score (Rattus norvegicus [2]) was 4.
`CC(C)(C)c1cc(I)c2c(c1)C[N+](C)(C)C1(CCCCC1)O2.[I-]` showed an Antihypertensive score (Rattus norvegicus [7]) of 2, an Antihypertensive score (Rattus norvegicus [24]) of 0 and an Antihypertensive score (Rattus norvegicus [25]) of 2. It also gave a Saluretic score (Rattus norvegicus [2]) of 0 and a Saluretic score (Canis familiaris [9]) of 0.
`CC1CCC2(CC1)Oc1c(I)cc(C(C)(C)C)cc1C[N+]2(C)C.[I-]` (stereo unspecified) gave an Antihypertensive score (Rattus norvegicus [8]) of 0.
Work on `CC1(C)CC(C)(C)CC2(C1)NCc1cc(C(C)(C)C)cc(I)c1O2` yielded an Antihypertensive score (Rattus norvegicus [14]) of 0, an Antihypertensive score (Rattus norvegicus [13]) of 1 and a Saluretic score (Rattus norvegicus [2]) of 4.
